This note sets out measurements from ChEMBL document CHEMBL1140866, “New pyrazoline bearing 4(3H)-quinazolinone inhibitors of monoamine oxidase: synthesis, biological evaluation, and structural determinants of MAO-A and MAO-B selectivity” (Bioorg Med Chem, 2009).

The test system of data set [1] is Mus musculus. As to the kind of experiment: Antidepressant activity in albino mouse assessed as immobility time at 100 mg/kg, ip by forced swim test. Conditions: route intraperitoneal. Type of data set: functional. In a few lines:
(§1)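 Mice given compounds i.p. at 100 mg/kg in DMSO/water (1:4), about 0.1 mL, 1 h before testing; controls got 0.1 mL vehicle; n = 7–8. Housed eight per cage, 20 ± 2 °C, 12 h light/dark. Each animal did the plus-maze first, then forced swim.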

Data set [2] deals with Mus musculus. The data set is described as follows: Anxiolytic activity in albino mouse assessed as time spent on closed arm at 100 mg/kg, ip by plus-maze test. Type of data set: functional. Also noted: unit not given here. The following applies: route intraperitoneal. A digest of the protocol:
as §1

Data set [3] addresses T1, Amine oxidase [flavin-containing] B (Rattus norvegicus, UniProt P19643).
T1 sequence (P19643 whole entry): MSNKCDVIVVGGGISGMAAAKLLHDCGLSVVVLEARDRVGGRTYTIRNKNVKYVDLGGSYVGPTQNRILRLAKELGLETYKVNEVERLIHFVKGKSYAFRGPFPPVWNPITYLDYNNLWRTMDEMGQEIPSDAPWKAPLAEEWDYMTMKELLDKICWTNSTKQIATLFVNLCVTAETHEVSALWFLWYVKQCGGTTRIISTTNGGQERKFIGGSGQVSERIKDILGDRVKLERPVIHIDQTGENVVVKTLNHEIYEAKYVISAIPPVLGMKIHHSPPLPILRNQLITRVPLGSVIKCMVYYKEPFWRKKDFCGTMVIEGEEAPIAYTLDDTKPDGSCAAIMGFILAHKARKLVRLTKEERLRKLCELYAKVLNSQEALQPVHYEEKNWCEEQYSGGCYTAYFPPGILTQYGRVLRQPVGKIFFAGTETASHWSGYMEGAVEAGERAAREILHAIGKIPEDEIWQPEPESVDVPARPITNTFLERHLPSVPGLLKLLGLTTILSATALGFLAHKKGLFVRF
The data set is described as follows: Inhibition of MAO-B in rat liver homogenate after 60 mins by residual activity plot. Type of data set: tissue-based.

The target in data set [4] is T1, Amine oxidase [flavin-containing] B. As to the kind of experiment: Inhibition of MAO-B in rat liver homogenate after 60 mins by Lineweaver-Burke plot. The following applies: for Activity: rat, 1 h, TDE = time-dependent effect. Type of data set: tissue-based.
Data set [5] deals with Mus musculus. The data set is described as follows: Anxiolytic activity in albino mouse assessed as total number of entries into arms at 100 mg/kg, ip by plus-maze test. Type of data set: functional. Conditions: route intraperitoneal. In a few lines: as §1
Data set [6] has as its target T2, Amine oxidase [flavin-containing] A (Rattus norvegicus, UniProt P21396).
T2 sequence (P21396 whole entry): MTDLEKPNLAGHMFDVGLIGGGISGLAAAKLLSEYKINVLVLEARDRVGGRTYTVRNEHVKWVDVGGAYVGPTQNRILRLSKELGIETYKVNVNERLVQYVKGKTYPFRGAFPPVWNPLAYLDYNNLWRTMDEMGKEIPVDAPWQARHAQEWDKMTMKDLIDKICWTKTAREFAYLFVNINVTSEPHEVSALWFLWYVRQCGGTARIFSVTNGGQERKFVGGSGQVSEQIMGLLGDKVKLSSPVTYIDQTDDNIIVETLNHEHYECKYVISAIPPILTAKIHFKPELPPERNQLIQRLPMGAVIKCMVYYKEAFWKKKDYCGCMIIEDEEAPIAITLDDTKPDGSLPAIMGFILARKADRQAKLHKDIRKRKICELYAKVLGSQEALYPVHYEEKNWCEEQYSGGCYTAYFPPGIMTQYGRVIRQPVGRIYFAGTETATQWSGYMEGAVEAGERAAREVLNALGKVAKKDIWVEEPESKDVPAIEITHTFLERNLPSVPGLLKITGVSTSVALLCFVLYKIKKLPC
The data set is described as follows: Inhibition of MAO-A in rat liver homogenate after 60 mins by residual activity plot. Type of data set: tissue-based.

Data set [7] addresses T2, Amine oxidase [flavin-containing] A. As to the kind of experiment: Inhibition of MAO-A in rat liver homogenate after 60 mins by Lineweaver-Burke plot. Type of data set: tissue-based. The following applies: for Activity: rat, 1 h, TDE = time-dependent effect.

By IC50 is commonly meant the concentration that gives 50% inhibition. Usually Ki stands for the dissociation constant of the complex between target and ligand, obtained from inhibition or displacement. For `Cn1c(N/N=C(/C=C/c2cccc(Cl)c2)c2ccccc2)nc2ccccc2c1=O`, the Activity in the data set on Mus musculus [1] is 54.57%; in the data set with Mus musculus [2], 246.87; in data set [4] it was “tde”; in data set [7], “tde”. The IC50 in data set [3] came out at 1.15 µM; in data set [6], 468 µM. Further, the Ki in data set [4] was 0.16 µM; in data set [7] it was 5.1 µM. For the same molecule, the arm entries in the data set with Mus musculus [5] stood at 3.15 entries.
With `Cn1c(N/N=C(/C=C/c2ccco2)c2ccc(Cl)cc2)nc2ccccc2c1=O`, the Activity in the data set on Mus musculus [1] is 67.88%; with Mus musculus [2], 219.5; in data set [4] it was “tde”; in data set [7] it was “tde”. The IC50 came out at 400 µM in data set [3] and 31.6 µM in data set [6]. The Ki stood at 125 µM in data set [4] and 80.1 µM in data set [7]. In the data set on Mus musculus [5], the arm entries was 6.75 entries.
For `COc1ccc(C(/C=C/c2ccco2)=N\Nc2nc3ccccc3c(=O)n2C)cc1`, the Activity in the data set on Mus musculus [1] is on record as 80.38%; in the data set with Mus musculus [2] it was 237.25; in data set [4], “tde”; in data set [7] it was “tde”. The results for the IC50 in data set [3] and in data set [6] were 419 µM and 34.2 µM, respectively. Besides, the Ki in data set [4] was determined as 90.5 µM; in data set [7] it was 70.3 µM. Moreover, in the data set with Mus musculus [5], the arm entries stood at 4.63 entries.
On to `Cc1ccc(/C=C/C(=N/Nc2nc3ccccc3c(=O)n2C)c2ccccc2)cc1`, for which the Activity in the data set with Mus musculus [1] is 79.25%; in the data set with Mus musculus [2], 216.12; in data set [4], “tde”; in data set [7], “tde”. Further, the IC50 in data set [3] turned out to be 470 µM; in data set [6], 30.5 µM. For the same molecule, the inhibition constant (Ki) was 64.6 µM in data set [4] and 30.2 µM in data set [7]. Besides, the arm entries in the data set with Mus musculus [5] was 6.37 entries.
Take `Cc1ccc(C2=NN(c3nc4ccccc4c(=O)n3C)C(c3cccs3)C2)cc1` (stereo not drawn): the Activity was 74.14% in the data set on Mus musculus [1], 188.14 with Mus musculus [2], “tde” in data set [4] and “tde” in data set [7]. For the same molecule, the IC50 was determined as 70.8 µM in data set [3] and 415 µM in data set [6]. The values for the Ki in data set [4] and in data set [7] were 90.7 µM and 130 µM, respectively. Besides, the arm entries with Mus musculus [5] was found to be 5.14 entries.
Take `CCOc1ccc(/C=C/C(=N/Nc2nc3ccccc3c(=O)n2C)c2ccccc2)cc1`: the Activity is listed as 90.23% in the data set with Mus musculus [1], 218.88 with Mus musculus [2], “tde” in data set [4] and “tde” in data set [7]. Further, the results for the IC50 in data set [3] and in data set [6] were 429 µM and 29 µM, respectively. In addition, the Ki was found to be 30.6 µM in data set [4] and 80.1 µM in data set [7]. The arm entries with Mus musculus [5] turned out to be 5.75 entries.
`COc1ccc(/C=C/C(=N/Nc2nc3ccccc3c(=O)n2C)c2ccccc2)cc1`: the Activity is on record as 86.75% in the data set on Mus musculus [1], 225.38 in the data set with Mus musculus [2], “tde” in data set [4] and “tde” in data set [7]. Besides, the results for the IC50 in data set [3] and in data set [6] were 399 µM and 9.05 µM, respectively. The results for the Ki in data set [4] and in data set [7] were 10.6 µM and 1.15 µM, respectively. The arm entries with Mus musculus [5] turned out to be 4.5 entries.
Regarding `COc1ccc(/C=C/C(=N/Nc2nc3ccccc3c(=O)n2C)c2ccccc2)cc1OC`, the Activity with Mus musculus [1] was 130.57%; in the data set with Mus musculus [2], 209.63; in data set [4], “tde”; in data set [7], “tde”. The IC50 in data set [3] was found to be 470 µM; in data set [6], 68 µM. Also, the Ki in data set [4] is 65.1 µM; in data set [7], 90.7 µM. Also, the arm entries with Mus musculus [5] stood at 5.63 entries.
Turning to `Cn1c(=S)[nH]c2ccccc2c1=O`, the IC50 was 120 µM in data set [3] and 3.42 µM in data set [6]. The Ki amounted to 78.3 µM in data set [4] and 30.2 µM in data set [7]. In addition, the Activity entry in data set [4] and in data set [7] was “tde” each time.
For the molecule `Cn1c(N2N=C(c3ccc(Cl)cc3)CC2c2cccs2)nc2ccccc2c1=O` (stereo not drawn), the Activity is listed as 61.83% in the data set with Mus musculus [1], 244.5 in the data set on Mus musculus [2], “tde” in data set [4] and “tde” in data set [7]. Besides, the IC50 in data set [3] is 27.6 µM; in data set [6] it was 420 µM. Further, the Ki amounted to 25.6 µM in data set [4] and 65.3 µM in data set [7]. In the data set on Mus musculus [5], the arm entries turned out to be 2.29 entries.
In the case of `Cc1ccc(C(/C=C/c2cccs2)=N\Nc2nc3ccccc3c(=O)n2C)cc1`, the Activity in the data set with Mus musculus [1] is reported as 65.57%; with Mus musculus [2], 204.71; in data set [4], “tde”; in data set [7], “tde”. Further, the half-maximal inhibitory concentration (IC50) in data set [3] turned out to be 419 µM; in data set [6], 33.2 µM. Further, the Ki in data set [4] was 188 µM; in data set [7], 190 µM. Also, the arm entries in the data set on Mus musculus [5] was found to be 5.57 entries.
Regarding `Cn1c(N/N=C(/C=C/c2cccs2)c2ccc(Cl)cc2)nc2ccccc2c1=O`, the Activity with Mus musculus [1] is 50.39%; with Mus musculus [2], 162.17; in data set [4] it was “tde”; in data set [7], “tde”. The IC50 in data set [3] was determined as 416 µM; in data set [6], 28 µM. Also, the Ki in data set [4] is 69.1 µM; in data set [7], 28.2 µM. The arm entries with Mus musculus [5] came out at 8.5 entries.
Regarding `COc1ccc(C(/C=C/c2cccs2)=N\Nc2nc3ccccc3c(=O)n2C)cc1`, the Activity in the data set on Mus musculus [1] is on record as 49.29%; with Mus musculus [2], 206.29; in data set [4] it was “tde”; in data set [7], “tde”. Besides, the IC50 in data set [3] turned out to be 299 µM; in data set [6], 27.2 µM. Also, the inhibition constant (Ki) in data set [4] turned out to be 184 µM; in data set [7] it was 185 µM. Further, the arm entries in the data set with Mus musculus [5] was found to be 8 entries.
For `Cn1c(NN)nc2ccccc2c1=O`, the IC50 in data set [3] stood at 21.2 µM; in data set [6], 37.4 µM. Besides, the results for the Ki in data set [4] and in data set [7] were 18.6 µM and 25.2 µM, respectively. The Activity entry in data set [4] and in data set [7] was “tde” each time.
On to `Cc1ccc(C(/C=C/c2ccco2)=N\Nc2nc3ccccc3c(=O)n2C)cc1`, for which the Activity with Mus musculus [1] is recorded as 82.43%; in the data set on Mus musculus [2], 238.67; in data set [4], “tde”; in data set [7], “tde”. Moreover, the results for the IC50 in data set [3] and in data set [6] were 320 µM and 90.8 µM, respectively. Besides, the inhibitory constant (Ki) was determined as 179 µM in data set [4] and 181 µM in data set [7]. For the same molecule, the arm entries in the data set on Mus musculus [5] is 5.14 entries.
In the case of `Cn1c(N/N=C(/C=C/c2ccccc2)c2ccccc2)nc2ccccc2c1=O`, the Activity in the data set with Mus musculus [1] is 55.43%; with Mus musculus [2], 191; in data set [4], “tde”; in data set [7], “tde”. In addition, the IC50 in data set [3] amounted to 415 µM; in data set [6], 35.1 µM. The Ki in data set [4] came to 70.5 µM; in data set [7], 34.2 µM. For the same molecule, the arm entries in the data set with Mus musculus [5] stood at 5.37 entries.
With `Cn1c(N/N=C(/C=C/c2ccc(Br)cc2)c2ccccc2)nc2ccccc2c1=O`, the Activity is recorded as 65.57% with Mus musculus [1], 218.71 in the data set with Mus musculus [2], “tde” in data set [4] and “tde” in data set [7]. Moreover, the IC50 in data set [3] is 487 µM; in data set [6], 30.5 µM. Also, the Ki was determined as 69.6 µM in data set [4] and 40.3 µM in data set [7]. In addition, the arm entries in the data set on Mus musculus [5] was found to be 3.87 entries.
Consider `Cn1c(N/N=C(/C=C/c2ccc(Cl)cc2)c2ccccc2)nc2ccccc2c1=O`, for which the Activity is 125.86% in the data set on Mus musculus [1], 284.2 in the data set with Mus musculus [2], “tde” in data set [4] and “tde” in data set [7]. Further, the IC50 in data set [3] came out at 378 µM; in data set [6] it was 3.56 µM. Besides, the figures for the Ki in data set [4] and in data set [7] were 7.8 µM and 1.05 µM, respectively. Besides, the arm entries in the data set with Mus musculus [5] worked out at 2.51 entries.
`C#CCN(C)Cc1ccccc1` [PARGYLINE]: the Ki came out at 3.36 µM in data set [4] and 8.5 µM in data set [7].
